We go through seven compounds from paper PMC10559049 (Heliyon, 2023).

The test system of data set [1] is LPS-treated BV2 microglial cells. The settings on record: 15 μmol; cited from earlier work.
Data set [2] has as its system sEH. The settings on record: derived from the leaves of Capsicum chinense; cited from earlier work.
Data set [3] concerns the target T1, sEH (Homo sapiens, UniProt P34913).
T1 sequence (P34913 1-555): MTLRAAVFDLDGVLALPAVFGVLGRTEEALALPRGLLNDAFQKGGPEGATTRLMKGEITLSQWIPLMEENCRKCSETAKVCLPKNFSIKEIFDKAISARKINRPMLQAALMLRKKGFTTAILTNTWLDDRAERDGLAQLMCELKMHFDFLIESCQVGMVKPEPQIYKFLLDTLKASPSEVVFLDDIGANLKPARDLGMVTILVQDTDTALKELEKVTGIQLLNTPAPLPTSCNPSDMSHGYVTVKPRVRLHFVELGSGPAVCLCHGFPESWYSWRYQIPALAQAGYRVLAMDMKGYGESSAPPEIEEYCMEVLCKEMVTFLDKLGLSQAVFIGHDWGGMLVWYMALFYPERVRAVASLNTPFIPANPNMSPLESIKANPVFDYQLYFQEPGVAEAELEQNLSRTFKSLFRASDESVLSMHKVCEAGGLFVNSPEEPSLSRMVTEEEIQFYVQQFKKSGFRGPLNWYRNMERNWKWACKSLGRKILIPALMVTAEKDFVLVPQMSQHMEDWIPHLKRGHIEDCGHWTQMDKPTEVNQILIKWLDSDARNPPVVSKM
In words: biochemical.

In data set [4] the target is T1, sEH. In words: Enzyme kinetics analysis. It counts as biochemical. The gist of the method: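 Recombinant human sEH (250 ng/mL) in 25 mM Tris–HCl, pH 7.0, with 0.1 mg/mL BSA, mixed with inhibitor in methanol, then PHOME substrate added at several concentrations. Product fluorescence was read at ex 330/em 465 nm. Initial velocities at each fixed inhibitor concentration were plotted double-reciprocally (Lineweaver–Burk) to assign inhibition mode and derive Ki. Triplicates in three independent experiments, mean ± SEM.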

The conditions of data set [5]: named as a side effect restricting use; cited from earlier work.
The conditions of data set [6]: named as a side effect restricting use; cited from earlier work. The source holds these as a separate data set.

For coumaroyl-amino butanol glucopyranoside, the “anti-neuroinflammatory activities via TNF-α suppression” value in data set [1] was “exerted anti-neuroinflammatory activities”.
For the compound `O=C(C=Cc1cc(O)c2c(c1)C(C(=O)NCCc1ccc(O)cc1)C(c1ccc(O)c(O)c1)O2)NCCc1ccc(O)cc1` (stereo not shown) [3,3′-demethyl-grossamide], the “anti-neuroinflammatory activities via TNF-α suppression” value in data set [1] is “exerted anti-neuroinflammatory activities”.
In the case of `O=C(/C=C/c1ccc(O)cc1)NCCc1ccc(O)cc1` [N-trans-Coumaroyltyramine], the “mode of inhibition against sEH” value with sEH [2] is given as “competitive inhibition”.
A word on the IC50: it is the concentration that inhibits the measured activity by half. Read a low IC50 as higher potency. Broadly, the Ki is a dissociation constant, usually derived from enzyme kinetics or from competition with a known ligand. `COc1cc([C@@H]2Oc3c(OC)cc(/C=C/C(=O)NCCc4ccc(O)cc4)cc3[C@H]2C(=O)NCCc2ccc(O)cc2)ccc1O` [Compound 5, grossamide] showed an IC50 on sEH [3] of 3300 ± 300 nM. The same compound gave a Ki on sEH [4] of 1500 nM. Also, on sEH [4] (Lineweaver-Burk plots), the Inhibition type entry is reported as “Competitive”.
For the compound `COc1cc(/C=C/C(=O)NCCc2ccc(O)cc2)ccc1O` [N-trans-feruloyltyramine], in the data set with sEH [2], the “mode of inhibition against sEH” value was “competitive inhibition”.
On to `COc1cc(/C=C(C(=O)NCCc2ccc(O)cc2)\C(=C/c2ccc(O)c(OC)c2)C(=O)NCCc2ccc(O)cc2)ccc1O` [cannabisin G], for which, in data set [1], the “anti-neuroinflammatory activities via TNF-α suppression” value is recorded as “exerted anti-neuroinflammatory activities”.
Take `O=C(O)CCCCCCCCCCCNC(=O)NC12CC3CC(CC(C3)C1)C2` [AUDA, 12-(3-adamantane-1-yl-ureido)-dodecanoic acid]: in data set [5], the metabolic stability entry is “metabolic instability”. Further, the water solubility entry in data set [6] was “limited water solubility”.
